Residues, ends and D or L forms follow the SMILES beside them. *: point of attachment. NHPhenethyl = c1ccc(CCN*)cc1; Boc = CC(C)(C)OC(=O)*
Tests used:
[1] = biological target: T1, Cholecystokinin receptor type A (Cavia porcellus, UniProt Q63931); assay: Displacement of [125I]BH-CCK-8S from […] expressed in guinea pig pancreatic cells; format: cell-based
T1 sequence (Q63931 whole entry): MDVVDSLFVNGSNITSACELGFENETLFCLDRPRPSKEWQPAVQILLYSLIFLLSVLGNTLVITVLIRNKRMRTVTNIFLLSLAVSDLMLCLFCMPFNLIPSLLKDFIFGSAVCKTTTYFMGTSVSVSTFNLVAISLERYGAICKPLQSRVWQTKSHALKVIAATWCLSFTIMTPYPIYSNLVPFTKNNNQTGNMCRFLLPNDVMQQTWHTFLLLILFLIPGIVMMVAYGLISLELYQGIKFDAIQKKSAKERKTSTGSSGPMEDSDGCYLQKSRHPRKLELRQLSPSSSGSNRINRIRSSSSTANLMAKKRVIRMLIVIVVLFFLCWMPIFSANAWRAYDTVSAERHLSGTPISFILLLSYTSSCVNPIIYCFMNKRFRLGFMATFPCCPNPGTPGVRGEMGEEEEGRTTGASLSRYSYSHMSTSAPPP
Outline: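 Radioligand competition binding on guinea pig pancreas cell homogenates, using 20 pM [125I]BH-CCK-8S as the tracer. Affinity is reported as pKi. Results come from at least three separate experiments.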

[2] = biological target: T2, Gastrin/cholecystokinin type B receptor (Rattus norvegicus) (UniProt P30553); details: Stomach
T2 sequence (whole entry): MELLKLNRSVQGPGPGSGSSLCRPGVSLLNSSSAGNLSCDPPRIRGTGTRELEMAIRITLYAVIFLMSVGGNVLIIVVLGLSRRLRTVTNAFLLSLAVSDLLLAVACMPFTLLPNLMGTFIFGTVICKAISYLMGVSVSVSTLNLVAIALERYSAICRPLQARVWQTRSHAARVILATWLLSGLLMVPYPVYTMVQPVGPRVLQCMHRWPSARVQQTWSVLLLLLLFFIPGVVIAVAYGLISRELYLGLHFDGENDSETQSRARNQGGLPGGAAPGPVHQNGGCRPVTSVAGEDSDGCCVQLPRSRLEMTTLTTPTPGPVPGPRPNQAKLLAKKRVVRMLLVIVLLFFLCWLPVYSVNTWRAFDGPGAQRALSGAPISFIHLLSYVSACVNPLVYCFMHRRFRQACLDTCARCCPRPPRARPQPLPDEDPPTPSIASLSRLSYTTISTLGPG

Structure (SMILES) | Ki [1] | pKb [2]
O=C1NN(C(=O)Nc2ccc(Br)cc2)[C@H](c2ccccc2)[C@H]1c1ccccc1 | 20 µM | 5.9
CC(C)C[C@H](NC(=O)[C@H](Cc1c[nH]c2ccccc12)NC(=O)OC(C)(C)C)C(=O)N[C@@H](CC(=O)O)C(=O)NCCc1ccccc1 (Boc-Trp-Leu-Asp-NHPhenethyl) | 7.94 µM | 6.9
O=C(O)c1cc(NC(=O)[C@H](Cc2ccccc2)NC(=O)c2cc3ccccc3cc2C(=O)NCC23CC4CC(CC(C4)C2)C3)cc(C(=O)O)c1 |  | 8.2
Nc1cccc2cc(C(=O)N[C@@H](Cc3ccccc3)C(=O)Nc3cc(C(=O)O)cc(C(=O)O)c3)c(C(=O)NCC34CC5CC(CC(C5)C3)C4)cc12 | 2.51 µM | 9
C[C@@H](NC(=O)C[C@@H]1CCCN1C(=O)C1C2c3ccccc3C(c3ccccc32)C1C(=O)NCC12CC3CC(CC(C3)C1)C2)C(=O)O (stereo partly specified) | 25.1 µM | 7.3
CC(=O)N1[C@H](CC23CC4CC(CC(C4)C2)C3)C(=O)N(Cc2ccccc2)c2ccccc2C(=O)C[C@H]1C(=O)NCC(=O)O | 7.94 µM | 6.8
CNc1cccc(NC(=O)N[C@@H]2N=C(c3ccccn3)c3ccccc3N(CC(=O)C(C)(C)C)C2=O)c1 [NETAZEPIDE] | 0.398 µM | 9.9
O=C(O)c1cc(NC(=O)[C@H](Cc2ccccc2)NC(=O)c2cc3sccc3cc2C(=O)NCC23CC4CC(CC(C4)C2)C3)cc(C(=O)O)c1 | 0.794 µM | 9.4
O=C(O)c1cc(NC(=O)[C@H](Cc2ccccc2)NC(=O)C2C3c4ccccc4C(c4ccccc43)C2C(=O)NCC23CC4CC(CC(C4)C2)C3)cc(C(=O)O)c1 (stereo partly specified) |  | 8.3
CN1C(=O)[C@H](NC(=O)Nc2cccc(-c3nnn[nH]3)c2)N=C(c2ccccc2)c2ccccc21 | 0.316 µM | 8.4
C[C@](Cc1c[nH]c2ccccc12)(NC(=O)OC1[C@H]2C[C@@H]3C[C@@H](C[C@H]1C3)C2)C(=O)NC[C@H](NC(=O)CCC(=O)O)c1ccccc1 (stereo partly specified) [CI-988] | 0.631 µM | 
Cn1ccc2cc(C(=O)N[C@@H](Cc3ccccc3)C(=O)Nc3cc(C(=O)O)cc(C(=O)O)c3)c(C(=O)NCC34CC5CC(CC(C5)C3)C4)cc21 | 3.98 µM | 9.8
Cc1cccc(NC(=O)N[C@@H]2N=C(c3ccccc3)c3ccccc3N(C)C2=O)c1 [L-365260] | 0.316 µM | 7.6
O=C(O)c1cc(NC(=O)[C@H](Cc2ccc(I)cc2)NC(=O)c2cc3cc[nH]c3cc2C(=O)NCC23CC4CC(CC(C4)C2)C3)cc(C(=O)O)c1 | 2 µM | 9.1
O=C(O)c1cc(NC(=O)[C@H](Cc2ccccc2)NC(=O)c2cc3cc[nH]c3cc2C(=O)NC2CCCCCC2)cc(C(=O)O)c1 | 3.16 µM | 9.3
COc1ccc(CCNC(=O)[C@H](CC(=O)O)NC(=O)[C@H](Cc2ccc3ccccc3c2)NC(=O)[C@H](Cc2c[nH]c3ccccc23)NC(=O)OC(C)(C)C)cc1 | 0.0631 µM | 5.4
O=C(O)C1C2c3ccccc3C(c3ccccc32)C1C(=O)NCC12CC3CC(CC(C3)C1)C2 (stereo unspecified) |  | 5.6
Nc1cccc2cc(C(=O)NCC34CC5CC(CC(C5)C3)C4)c(C(=O)N[C@@H](Cc3ccccc3)C(=O)Nc3cc(C(=O)O)cc(C(=O)O)c3)cc12 | 2.51 µM | 8.2
O=C(O)c1cc(NC(=O)[C@H](Cc2ccccc2)NC(=O)c2cc3cc[nH]c3cc2C(=O)NCC23CC4CC(CC(C4)C2)C3)cc(C(=O)O)c1 |  | 9.3
O=C(O)c1cccc(NC(=O)c2nc(C3CCCCC3)[nH]c2COC23CC4CC(CC(C4)C2)C3)c1 |  | 9.1
O=C(O)c1cccc(NC(=O)c2nc(-c3ccccc3)[nH]c2CC23CC4CC(CC(C4)C2)C3)c1 | 1.26 µM | 6.6

From ChEMBL document CHEMBL1140745, “Rationalizing the activities of diverse cholecystokinin 2 receptor antagonists using molecular field points” (J Med Chem, 2008)
